# Data: ChEMBL document CHEMBL1155452, “Oncocin (VDKPPYLPRPRPPRRIYNR-NH2): a novel antibacterial peptide optimized against gram-negative human pathogens” (J Med Chem, 2010)
# Where a SMILES comes first, the peptide text is derived from it. [ ]: non-standard residue; d: D form. Orn = NCCC[C@H](N)C(=O)O
# Key:
# Escherichia coli [1] = test: Antimicrobial activity against Escherichia coli 205024 after 20 hrs by broth microdilution method; assay type: functional; settings: Escherichia coli, 205024, 20 h
# Method in brief: (§1)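 Pathogens grown overnight on Columbia agar. Colonies suspended in 0.9% saline to OD 0.1, diluted 1:300 in 1% TSB, final (1-2) × 10^5 cfu/well. Peptides 2-fold serially diluted in 1% TSB from 128 to typically 0.5 μg/mL. Incubation at 37 °C; A595 read after 20 ± 2 h. MIC is the lowest concentration with absorbance not above medium only. Triplicate.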
# Proteus vulgaris [2] = test: Antimicrobial activity against Proteus vulgaris ICB 9095 after 20 hrs by broth microdilution method; assay type: functional; settings: ICB 9095, 20 h; method in brief: as §1
# Stenotrophomonas [3] = test: Antimicrobial activity against Stenotrophomonas ICB 7569 after 20 hrs by broth microdilution method; assay type: functional; settings: ICB 7569, 20 h; method in brief: as §1
# Escherichia coli [4] = test: Antimicrobial activity against Escherichia coli 70502001 after 20 hrs by broth microdilution method; assay type: functional; settings: Escherichia coli, 70502001, 20 h; method in brief: as §1
# Stenotrophomonas [5] = test: Antimicrobial activity against Stenotrophomonas ICB 308054 after 20 hrs by broth microdilution method; assay type: functional; settings: ICB 308054, 20 h; method in brief: as §1
# Klebsiella pneumoniae [6] = test: Antimicrobial activity against Klebsiella pneumoniae 57 USA after 20 hrs by broth microdilution method; assay type: functional; method in brief: as §1
# SH-SY5Y = test: Cytotoxicity against human SH-SY5Y cells at 600 ug/ml after 24 hrs by MTT assay; assay type: cell-based
# Method in brief: (§2)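 HeLa (1.5 × 10^4/well, seeded overnight) or SH-SY5Y (2 × 10^4/well, differentiated 5 days with 10 μM trans-retinoic acid) in DMEM/Ham's F-12 with 5% or 15% FBS. Peptide added at 600 μg/mL for 24 h at 37 °C, 5% CO2. MTT 0.5 mg/mL for 4 h, then SDS/HCl for 16 h; A590 read against 650 nm. Normalized to PBS (100%); DMSO 12% as positive control.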
# Klebsiella pneumoniae [7] = test: Antimicrobial activity against Klebsiella pneumoniae DSM 681 after 20 hrs by broth microdilution method; assay type: functional; settings: DSM 681, 20 h; method in brief: as §1
# Pseudomonas aeruginosa [8] = test: Antimicrobial activity against Pseudomonas aeruginosa Walter after 20 hrs by broth microdilution method; assay type: functional
# Method in brief: (§3)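 Pathogenic strains grown overnight on Columbia agar, colonies suspended in 0.9% saline to OD 0.1, diluted 1:300 in 1% TSB; final (1-2) × 10^5 cfu/well. Peptides 2-fold serially diluted in 1% TSB from 128 μg/mL, typically to 0.5 μg/mL. Incubated 37 °C, absorbance at 595 nm after 20 ± 2 h, in triplicate; MIC = lowest concentration with absorbance not exceeding medium only.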
# Acinetobacter baumannii [9] = test: Antimicrobial activity against Acinetobacter baumannii ICB 14067 after 20 hrs by broth microdilution method; assay type: functional; settings: ICB 14067, 20 h; method in brief: as §1
# Escherichia coli [10] = test: Antimicrobial activity against Escherichia coli 8474 after 20 hrs by broth microdilution method; assay type: functional; settings: Escherichia coli, 8474, 20 h; method in brief: as §1
# Acinetobacter baumannii [11] = test: Antimicrobial activity against Acinetobacter baumannii ICB 9250 after 20 hrs by broth microdilution method; assay type: functional; settings: ICB 9250, 20 h; method in brief: as §1
# Escherichia coli [12] = test: Antimicrobial activity against Escherichia coli 455/7 after 20 hrs by broth microdilution method; assay type: functional; settings: 455/7, 20 h; method in brief: as §1
# Klebsiella pneumoniae [13] = test: Antimicrobial activity against Klebsiella pneumoniae 63 after 20 hrs by broth microdilution method; assay type: functional; settings: Klebsiella pneumoniae, 63, 20 h; method in brief: as §3
# Escherichia coli [14] = test: Antimicrobial activity against Escherichia coli Neumann after 20 hrs by broth microdilution method; assay type: functional; method in brief: as §1
# Proteus vulgaris [15] = test: Antimicrobial activity against Proteus vulgaris ICB 9081 after 20 hrs by broth microdilution method; assay type: functional; settings: ICB 9081, 20 h; method in brief: as §1
# Pseudomonas aeruginosa [16] = test: Antimicrobial activity against Pseudomonas aeruginosa 60909001 after 20 hrs by broth microdilution method; assay type: functional; settings: Pseudomonas aeruginosa, 60909001, 20 h; method in brief: as §3
# Micrococcus luteus = test: Antibacterial activity against Micrococcus luteus ATCC 10240 after 20 hrs by broth microdilution assay; assay type: functional; settings: ATCC 10240, 20 h
# Method in brief: (§4)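 Nutrient-broth overnight cultures diluted in 1% TSB; E. coli BL21AI 7.5 × 10^5 cells/well, M. luteus ATCC 10240 2 × 10^6 cells/well. Peptides serially 2-fold diluted in 1% TSB from 128 to typically 0.5 μg/mL. Incubation at 37 °C; A595 read after 20 ± 2 h. MIC is the lowest concentration with absorbance not above medium only. Triplicate.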
# Escherichia coli [17] = test: Antibacterial activity against Escherichia coli BL21 AI after 20 hrs by broth microdilution assay; assay type: functional; method in brief: as §4
# Acinetobacter baumannii [18] = test: Antimicrobial activity against Acinetobacter baumannii M17 after 20 hrs by broth microdilution method; assay type: functional; settings: M17, 20 h; method in brief: as §1
# Enterobacter cloacae [19] = test: Antimicrobial activity against Enterobacter cloacae Ha185 after 20 hrs by broth microdilution method; assay type: functional; settings: Ha185, 20 h; method in brief: as §3
# Klebsiella pneumoniae [20] = test: Antimicrobial activity against Klebsiella pneumoniae ATCC 12657 after 20 hrs by broth microdilution method; assay type: functional; settings: ATCC 12657, 20 h; method in brief: as §1
# Enterobacter cloacae [21] = test: Antimicrobial activity against Enterobacter cloacae Ha089 after 20 hrs by broth microdilution method; assay type: functional; settings: Ha089, 20 h; method in brief: as §1
# Escherichia coli [22] = test: Antimicrobial activity against Escherichia coli 70430001 after 20 hrs by broth microdilution method; assay type: functional; settings: Escherichia coli, 70430001, 20 h; method in brief: as §1
# Klebsiella pneumoniae [23] = test: Antimicrobial activity against Klebsiella pneumoniae ATCC 27799 after 20 hrs by broth microdilution method; assay type: functional; settings: ATCC 27799, 20 h; method in brief: as §3
# Pseudomonas aeruginosa [24] = test: Antimicrobial activity against Pseudomonas aeruginosa 60811001 after 20 hrs by broth microdilution method; assay type: functional; settings: Pseudomonas aeruginosa, 60811001, 20 h; method in brief: as §3
# HeLa = test: Cytotoxicity against human HeLa cells at 600 ug/ml after 24 hrs by MTT assay; assay type: cell-based; method in brief: as §2
# [25] = Stability in 100% mouse serum assessed as half life at 75 ug/ml by MALDI-TOF-MS analysis; assay type: ADME, cell-free
# Method in brief: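 Peptide at 75 μg/mL final in pooled mouse serum (undiluted or 25% v:v aqueous), 37 °C. Triplicate aliquots taken at 0, 30, 60, 120 and 240 min and precipitated with 3% TCA on ice for 10 min. Supernatant neutralized with NaOH and analysed by RP-HPLC on C18 with TFA-containing gradient. Amounts expressed relative to 0 min; metabolites identified by MALDI-TOF-MS.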
# Pseudomonas aeruginosa [26] = test: Antimicrobial activity against Pseudomonas aeruginosa PAO1 after 20 hrs by broth microdilution method; assay type: functional; settings: PAO1, 20 h; method in brief: as §3
# Klebsiella pneumoniae [27] = test: Antimicrobial activity against Klebsiella pneumoniae 8085 after 20 hrs by broth microdilution method; assay type: functional; settings: Klebsiella pneumoniae, 8085, 20 h; method in brief: as §1
# Pseudomonas aeruginosa [28] = test: Antimicrobial activity against Pseudomonas aeruginosa 61118003 after 20 hrs by broth microdilution method; assay type: functional; settings: Pseudomonas aeruginosa, 61118003, 20 h; method in brief: as §3
# Enterobacter cloacae [29] = test: Antimicrobial activity against Enterobacter cloacae Ha89 after 20 hrs by broth microdilution method; assay type: functional; settings: Ha89, 20 h; method in brief: as §1
# Pseudomonas aeruginosa [30] = test: Antimicrobial activity against Pseudomonas aeruginosa 70108001 after 20 hrs by broth microdilution method; assay type: functional; settings: Pseudomonas aeruginosa, 70108001, 20 h; method in brief: as §3
# Acinetobacter baumannii [31] = test: Antimicrobial activity against Acinetobacter baumannii ICB 14072 after 20 hrs by broth microdilution method; assay type: functional; settings: ICB 14072, 20 h; method in brief: as §1
# Pseudomonas aeruginosa [32] = test: Antimicrobial activity against Pseudomonas aeruginosa DSM 3227 after 20 hrs by broth microdilution method; assay type: functional; settings: DSM 3227, 20 h; method in brief: as §3
# Escherichia coli [33] = test: Antimicrobial activity against Escherichia coli 70329001 after 20 hrs by broth microdilution method; assay type: functional; settings: Escherichia coli, 70329001, 20 h; method in brief: as §1
# Acinetobacter baumannii [34] = test: Antimicrobial activity against Acinetobacter baumannii ICB 14073 after 20 hrs by broth microdilution method; assay type: functional; settings: ICB 14073, 20 h; method in brief: as §1
# Enterobacter cloacae [35] = test: Antimicrobial activity against Enterobacter cloacae Ha088 after 20 hrs by broth microdilution method; assay type: functional; settings: Ha088, 20 h; method in brief: as §1
# Stenotrophomonas [36] = test: Antimicrobial activity against Stenotrophomonas ICB 7789 after 20 hrs by broth microdilution method; assay type: functional; settings: ICB 7789, 20 h; method in brief: as §1
# Pseudomonas aeruginosa [37] = test: Antimicrobial activity against Pseudomonas aeruginosa ATCC 27853 after 20 hrs by broth microdilution method; assay type: functional; settings: ATCC 27853, 20 h; method in brief: as §3
# Enterobacter cloacae [38] = test: Antimicrobial activity against Enterobacter cloacae 34654 after 20 hrs by broth microdilution method; assay type: functional; settings: Enterobacter cloacae, 34654, 20 h; method in brief: as §1
# Escherichia coli [39] = test: Antimicrobial activity against Escherichia coli 70419002 after 20 hrs by broth microdilution method; assay type: functional; settings: Escherichia coli, 70419002, 20 h; method in brief: as §1
compound,measurement,setting,value
CC[C@H](C)[C@H](NC(=O)[C@H](CCCN)NC(=O)[C@H](CCCNC(=N)N)NC(=O)[C@@H]1CCCN1C(=O)[C@@H]1CCCN1C(=O)[C@H](CCCNC(=N)N)NC(=O)[C@@H]1CCCN1C(=O)[C@H](CCCNC(=N)N)NC(=O)[C@@H]1CCCN1C(=O)[C@H](CC(C)C)NC(=O)[C@H](Cc1ccc(O)cc1)NC(=O)[C@@H]1CCCN1C(=O)[C@@H]1CCCN1C(=O)[C@H](CCCCN)NC(=O)[C@H](CC(=O)O)NC(=O)[C@@H](N)C(C)C)C(=O)N[C@@H](Cc1ccc(O)cc1)C(=O)N[C@@H](CC(N)=O)C(=O)N[C@@H](CCCN)C(N)=O (H-VDKPPYLPRPRPPR[Orn]IYN[Orn]-NH2),MIC,Escherichia coli [1],1 µg/mL
same,MIC,Proteus vulgaris [2],4 µg/mL
same,MIC,Stenotrophomonas [3],16 µg/mL
same,MIC,Escherichia coli [4],1 µg/mL
same,MIC,Stenotrophomonas [5],32 µg/mL
same,MIC,Klebsiella pneumoniae [6],0.5 µg/mL
same,Activity,SH-SY5Y,Non-toxic
same,MIC,Klebsiella pneumoniae [7],0.5 µg/mL
same,MIC,Pseudomonas aeruginosa [8],4 µg/mL
same,MIC,Acinetobacter baumannii [9],1 µg/mL
same,MIC,Escherichia coli [10],0.5 µg/mL
same,MIC,Acinetobacter baumannii [11],0.5 µg/mL
same,MIC,Escherichia coli [12],0.5 µg/mL
same,MIC,Klebsiella pneumoniae [13],2 µg/mL
same,MIC,Escherichia coli [14],0.5 µg/mL
same,MIC,Proteus vulgaris [15],8 µg/mL
same,MIC,Pseudomonas aeruginosa [16],1 µg/mL
same,MIC,Micrococcus luteus,8 µg/mL
same,MIC,Escherichia coli [17],8 µg/mL
same,MIC,Acinetobacter baumannii [18],1 µg/mL
same,MIC,Enterobacter cloacae [19],0.5 µg/mL
same,MIC,Klebsiella pneumoniae [20],0.5 µg/mL
same,MIC,Enterobacter cloacae [21],0.25 µg/mL
same,MIC,Escherichia coli [22],0.5 µg/mL
same,MIC,Klebsiella pneumoniae [23],1 µg/mL
same,MIC,Pseudomonas aeruginosa [24],2 µg/mL
same,Activity,HeLa,Non-toxic
same,half-life at 75 ug/ml,[25],3 h
same,MIC,Pseudomonas aeruginosa [26],2 µg/mL
same,MIC,Klebsiella pneumoniae [27],0.5 µg/mL
same,MIC,Pseudomonas aeruginosa [28],1 µg/mL
same,MIC,Enterobacter cloacae [29],0.25 µg/mL
same,MIC,Pseudomonas aeruginosa [30],2 µg/mL
same,MIC,Acinetobacter baumannii [31],1 µg/mL
same,MIC,Pseudomonas aeruginosa [32],4 µg/mL
same,MIC,Escherichia coli [33],1 µg/mL
same,MIC,Acinetobacter baumannii [34],1 µg/mL
same,MIC,Enterobacter cloacae [35],0.25 µg/mL
same,MIC,Stenotrophomonas [36],32 µg/mL
same,MIC,Pseudomonas aeruginosa [37],2 µg/mL
same,MIC,Enterobacter cloacae [38],0.5 µg/mL
same,MIC,Escherichia coli [39],2 µg/mL
H-GKPRPYSPRPTSHPRPIRV-OH [DROSOCIN],Activity,SH-SY5Y,Non-toxic
same,Activity,HeLa,Non-toxic
H-VDKPPYLPRPHPPRRIYNNR-OH,MIC,Micrococcus luteus,32 µg/mL
same,MIC,Escherichia coli [17],64 µg/mL
